Experiments:
Format in all cases: functional
SW-620 = assay: Antitumor activity against human SW620 cells after 48 hrs by SRB assay; details: SW-620, 48 h
In short: (§1)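 NCI60 panel cells grown in RPMI 1640 with 5% FBS and 2 mM L-glutamine, plated at 5000–40,000 cells/well and preincubated 24 h at 37 °C, 5% CO₂. Compound was added from DMSO at five concentrations, 10-fold or 1/2 log dilutions, then incubated 48 h.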

U-251 = assay: Antitumor activity against human U251 cells after 48 hrs by SRB assay; details: U-251, 48 h; in short: as §1
SNB-75 = assay: Antitumor activity against human SNB75 cells after 48 hrs by SRB assay; details: SNB-75, 48 h; in short: as §1
OVCAR-8 = assay: Cytotoxicity against human OVCAR8 cells assessed as cellular growth at 10 uM after 48 hrs by SRB assay
In short: (§2)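 NCI-60 panel lines grown in RPMI 1640 with 5% FBS and 2 mM L-glutamine. Plated at 5000–40,000 cells/well and preincubated 24 h at 37 °C, 5% CO₂, with time-zero plates fixed in TCA. Compounds, dissolved in DMSO and diluted in medium, were applied for 48 h. Cells were TCA-fixed (10% final for adherent, 16% for suspension) and stained with 0.4% SRB in 1% acetic acid. Dye was solubilised in 10 mM Tris base and read at 515 nm; growth was expressed as a percentage of untreated control.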

UO-31 [1] = assay: Cytotoxicity against human UO31 cells assessed as cellular growth at 10 uM after 48 hrs by SRB assay; in short: as §2
HOP-62 = assay: Antitumor activity against human HOP62 cells after 48 hrs by SRB assay; details: HOP-62, 48 h
In short: (§3)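 NCI60 panel in RPMI 1640 with 5% FBS and 2 mM L-glutamine. Cells were plated at 5000–40,000/well by doubling time, held 24 h, then time-zero plates were TCA-fixed. Five concentrations (10-fold or half-log dilutions of DMSO stocks) were applied for 48 h at 37 °C, 5% CO2. Cells were fixed with cold TCA (10% final adherent, 16% suspension) and stained with 0.4% SRB. Bound dye was dissolved in 10 mM Tris and read at 515 nm. GI50, TGI and LC50 were calculated per line.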

HCC 2998 = assay: Antitumor activity against human HCC2998 cells after 48 hrs by SRB assay; details: HCC 2998, 48 h; in short: as §3
LOX IMVI = assay: Cytotoxicity against human LOXIMVI cells assessed as cellular growth at 10 uM after 48 hrs by SRB assay
In short: (§4)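 NCI60 single-dose screen of cells in RPMI 1640 with 5% FBS and 2 mM L-glutamine, preincubated 24 h at 37 °C, 5% CO₂. Cells were then exposed 48 h to compound added from DMSO stock. TCA-fixed, stained with 0.4% SRB in 1% acetic acid, dye solubilised in 10 mM Tris base and read at 515 nm. Growth is given as percent of untreated control.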

UACC-62 [2] = assay: Cytotoxicity against human UACC62 cells assessed as cellular growth at 10 uM after 48 hrs by SRB assay; in short: as §2
CAKI-1 = assay: Antitumor activity against human Caki1 cells after 48 hrs by SRB assay; details: CAKI-1, 48 h; in short: as §3
EKVX = assay: Antitumor activity against human EKVX cells after 48 hrs by SRB assay; in short: as §3
BT-549 = assay: Antitumor activity against human BT549 cells after 48 hrs by SRB assay; details: BT-549, 48 h
In short: (§5)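 NCI60 screen: cells grown in RPMI 1640 with 5% FBS and 2 mM L-glutamine, plated at 5000–40,000 cells/well by doubling time, preincubated 24 h at 37 °C with 5% CO2. Compounds were diluted from DMSO stocks and given for 48 h, at five concentrations for dose response. A time-zero plate was TCA-fixed. Cells were TCA-fixed, stained with 0.4% SRB and read at 515 nm, with growth expressed relative to untreated controls.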

NCI-H23 = assay: Antitumor activity against human NCI-H23 cells after 48 hrs by SRB assay; details: NCI-H23, 48 h; in short: as §3
[3] = Cytotoxicity against human NCI60 cells assessed as cellular growth at 10 uM after 48 hrs by SRB assay relative to untreated control; in short: as §2
OVCAR-5 = assay: Antitumor activity against human OVCAR5 cells after 48 hrs by SRB assay; details: OVCAR-5, 48 h; in short: as §3
UO-31 [4] = assay: Antitumor activity against human UO31 cells after 48 hrs by SRB assay; details: UO-31, 48 h; in short: as §1
HL-60(TB) = assay: Antitumor activity against human HL-60(TB) cells after 48 hrs by SRB assay; details: HL-60, 48 h; in short: as §5
ACHN = assay: Cytotoxicity against human ACHN cells assessed as cellular growth at 10 uM after 48 hrs by SRB assay; in short: as §4
UACC-62 [5] = assay: Antitumor activity against human UACC62 cells after 48 hrs by SRB assay; details: UACC-62, 48 h; in short: as §1
[6] = read-out: LC50 (the source's name)
[7] = read-out: pLC50 (the source's name) (converted)

In the case of `COc1ccc(/C(=C2\O[C@@H]([C@H]3COC(C)(C)O3)[C@H]3OC(C)(C)O[C@@H]23)c2cc(OC)c(OC)c(OC)c2)cc1O`, the GI50 (SW-620; read-out: GI50) is reported as 7.28 µM, the CC50 (SW-620; [6]) is reported as > 100 µM and the TGI (SW-620; read-out: TGI) is reported as > 100 µM. The GI50 (SW-620; read-out: pGI50 (converted)) was 7.24 µM, the CC50 (SW-620; [7]) was > 100 µM and the TGI (SW-620; read-out: pTGI) was > 100 µM. The GI50 (U-251) was 3.12 µM, the TGI (U-251) was 11.8 µM and the CC50 (U-251; [6]) was > 100 µM. The GI50 (SNB-75) was 2.89 µM, the TGI (SNB-75) was 7.44 µM and the CC50 (SNB-75; [6]) was > 100 µM. The Activity (OVCAR-8) was 96.09%, the Activity (UO-31 [1]) was 123.08% and the GI50 (HOP-62) was 10.9 µM. The TGI (HOP-62) was 34.7 µM, the CC50 (HOP-62; [6]) was > 100 µM and the GI50 (HCC 2998; read-out: GI50) was 31.1 µM. For the same compound, the CC50 (HCC 2998; [6]) was > 100 µM, the TGI (HCC 2998; read-out: TGI) was 80.4 µM and the GI50 (HCC 2998; read-out: pGI50 (converted)) was 30.9 µM. The CC50 (HCC 2998; [7]) was > 100 µM, the TGI (HCC 2998; read-out: pTGI (converted)) was 81.3 µM and the Activity (LOX IMVI) was 47.56%. For the same compound, the Activity (UACC-62 [2]) was 82.85%, the GI50 (CAKI-1; read-out: GI50) was 14.6 µM and the CC50 (CAKI-1; [6]) was > 100 µM. For the same compound, the TGI (CAKI-1; read-out: TGI) was 42.2 µM, the GI50 (CAKI-1; read-out: pGI50 (converted)) was 14.8 µM and the CC50 (CAKI-1; [7]) was > 100 µM. The TGI (CAKI-1; read-out: pTGI (converted)) was 42.7 µM, the GI50 (EKVX; read-out: GI50) was 37.4 µM and the CC50 (EKVX; [6]) was > 100 µM. The TGI (EKVX; read-out: TGI) was > 100 µM, the GI50 (EKVX; read-out: pGI50 (converted)) was 37.2 µM and the CC50 (EKVX; [7]) was > 100 µM. For the same compound, the TGI (EKVX; read-out: pTGI) was > 100 µM, the CC50 (BT-549; [6]) was > 100 µM and the CC50 (BT-549; [7]) was > 100 µM. The GI50 (NCI-H23; read-out: GI50) was 21.8 µM, the CC50 (NCI-H23; [6]) was > 100 µM and the TGI (NCI-H23; read-out: TGI) was 74.9 µM. For the same compound, the GI50 (NCI-H23; read-out: pGI50 (converted)) was 20.9 µM, the CC50 (NCI-H23; [7]) was > 100 µM and the TGI (NCI-H23; read-out: pTGI (converted)) was 74.1 µM. The Activity [3] was 66%, the GI50 (OVCAR-5; read-out: GI50) was 59.6 µM and the CC50 (OVCAR-5; [6]) was > 100 µM. For the same compound, the TGI (OVCAR-5; read-out: TGI) was > 100 µM, the GI50 (OVCAR-5; read-out: pGI50 (converted)) was 60.3 µM and the CC50 (OVCAR-5; [7]) was > 100 µM. The TGI (OVCAR-5; read-out: pTGI (converted)) was > 100 µM, the GI50 (UO-31 [4]; read-out: GI50) was 21.7 µM and the CC50 (UO-31 [4]; [6]) was > 100 µM. For the same compound, the TGI (UO-31 [4]; read-out: TGI) was 70.4 µM, the GI50 (UO-31 [4]; read-out: pGI50 (converted)) was 21.9 µM and the CC50 (UO-31 [4]; [7]) was > 100 µM. For the same compound, the TGI (UO-31 [4]; read-out: pTGI (converted)) was 70.8 µM, the GI50 (HL-60(TB); read-out: GI50) was 6.48 µM and the CC50 (HL-60(TB); [6]) was > 100 µM. For the same compound, the TGI (HL-60(TB); read-out: TGI) was 56.8 µM, the GI50 (HL-60(TB); read-out: pGI50 (converted)) was 1.62 µM and the CC50 (HL-60(TB); [7]) was > 100 µM. It also gave a TGI (HL-60(TB); read-out: pTGI (converted)) of 56.2 µM, an Activity (ACHN) of 49.46% and a GI50 (UACC-62 [5]; read-out: GI50) of 22.9 µM. The CC50 (UACC-62 [5]; [6]) was > 100 µM, the TGI (UACC-62 [5]; read-out: TGI) was 57.6 µM and the GI50 (UACC-62 [5]; read-out: pGI50 (converted)) was 22.9 µM. The CC50 (UACC-62 [5]; [7]) was > 100 µM and the TGI (UACC-62 [5]; read-out: pTGI (converted)) was 57.5 µM.
